Screening data from PubChem.
Apaf-1 inh: inhibitors of human Apaf-1 apoptosome, primary screen, biochemical, DEVD-Rh110 fluorescence, uHTS | Apoptotic protease-activating factor 1 (Homo sapiens), O14727 | reconstituted apoptosome caspase-3 activity | inhibition, % at 20 µM | actives 0.71% (n = 330,000) | AID 489030, 2010; active means inhibition of at least 40% at 20 µM;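 further: plate controls were DMSO wells for no effect and DEVD-CHO caspase inhibitor wells for full effect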
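Material: reconstituted apoptosome with Apaf-1, cytochrome c, caspase-9, procaspase-3, dATP; medium: pH 7.5 Hepes buffer with CHAPS, BSA, DTT; also added: cytochrome c and DEVD-Rh110 substrate; timing: 30 min plus 50 min, RT; signal: Rh110 fluorescence intensity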
GASC-1 inh: inhibitors of GASC-1 histone demethylase, primary screen, biochemical, fluorescence, DELFIA europium | actives 0.069% (n = 330,000) | AID 2099, 2009 | Lysine-specific demethylase 4C (Homo sapiens), Q9H3R0 | GST-JMJD2C(1-420) H3K9me3 demethylation | inhibition, % at 2.35 µM;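 active means more than half of a compound's replicate wells show inhibition beyond 50%, single wells judged on their own value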;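 further: signal counts dimethyl H3K9 product captured on neutravidin plate; 0% = median of DMSO wells and 100% = 0.3 times that DMSO median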
GSTO1 inh: inhibitors of recombinant GSTO1, primary screen, counter-screen for RBBP9 inhibitor project, biochemical, fluorescence polarization. activity-based probe fluorescence polarization. actives 1.1% (n = 300,000). inhibition, % at 5.96 µM. Glutathione S-transferase omega-1 (Homo sapiens), P78417;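 active means inhibition above the campaign mean inhibition plus 3 SD, cut at about 35% in these data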;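 further: 0% = GSTO1-1 with DMSO and 100% = wells lacking GSTO1-1 enzyme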
TDP2 absorb: human TDP2 enzyme inhibitors, primary screen, biochemical, epi absorbance, recombinant enzyme; AID 720702, 2013; T5PNP hydrolysis, p-nitrophenol absorbance 415 nm; inhibition, % at 12.8 µM; Tyrosyl-DNA phosphodiesterase 2 (Homo sapiens), O95551; actives 0.34% (n = 370,000);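 active means inhibition above the mean of all tested compounds plus 3 SD, set per campaign, cut at about 25% in these data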;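 further: 0% = DMSO with enzyme and 100% = buffer with substrate but no TDP2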
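System: recombinant human TDP2 / Amount: 120 nM TDP2 per well / Also added: 5 mM T5PNP chromogenic substrate / Doses: 12.8 µM single point, 1% DMSO / Incubation: 2 h at 37 °C / Detection: p-Nitrophenol epi absorbance / Evaluation: % inhibition relative to enzyme-containing and enzyme-free wells / Repeats: singlicate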
PAD4 FP inh: human PAD4 inhibitors, primary screen, biochemical, fluorescence polarization, 1536-well format. Protein-arginine deiminase type-4 (Homo sapiens), Q9UM07. AID 485272, 2010. actives 0.41% (n = 330,000). recombinant PAD4, RCA probe fluorescence polarization. inhibition, % at 6.36 µM;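 active means percent inhibition above a cutoff equal to the mean of all tested compounds plus 3 SD, cut at about 15% in these data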;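 further: 0% = PAD4 with RCA probe and DMSO and 100% = probe without PAD4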
UBC9 SUMO inh: inhibitors of in vitro SUMOylation cascade, primary screen, biochemical, HTRF, uHTS; SUMO-conjugating enzyme UBC9 (Homo sapiens), P63279; HTRF SUMOylation assay, SAE1/SAE2 + UBC9; inhibition, % at 35 µM; actives 0.36% (n = 290,000); AID 2006, 2009; in the data active means inhibition above about 50%, passing the limit was not always enough
Numbers without * were called inactive. In the library only some 1.6% were active in any assay of this set; here they are far more common.

CC(=O)Nc1ccc(NC2=C(Cl)C(=O)c3ccccc3C2=O)cc1 was read as Apaf-1 inh 38.1, GASC-1 inh 1.0, TDP2 absorb 13.2 and UBC9 SUMO inh -20.3.
O=C(CNc1cccc2ccccc12)N/N=C/c1ccc(C(=O)O)cc1 was read as Apaf-1 inh 9.4, GASC-1 inh -1.3, GSTO1 inh -9.8, TDP2 absorb 8.1, PAD4 FP inh 0.6 and UBC9 SUMO inh 76.6*.
For CC(=O)N(C)c1ccc(NC(=S)Nc2cccc3ccccc23)cc1 the results were Apaf-1 inh 21.2, GASC-1 inh 15.3, GSTO1 inh 2.5, TDP2 absorb 2.8, PAD4 FP inh -7.8 and UBC9 SUMO inh 94.7*.
`COC(=O)[C@]12C[C@H](CC(=O)NCc3cccc(C(F)(F)F)c3)C(=O)N(Cc3cccc4ccccc34)C1=C[C@H](COCc1ccccc1)O[C@@H]2C` gave TDP2 absorb -0.7.
Cc1cccc(-c2cccc3c4c([nH]c23)[C@@H]2C[C@H](N(C)C(=O)NC3CCCCC3)[C@H]([C@H](C)O)C(=O)N2CC4)c1 was read as TDP2 absorb -2.3.
For COC/C=C/C1=CC2=CC(=O)C(C)(OC(=O)c3ccco3)C(=O)C2=CO1 (stereo not drawn) the results were Apaf-1 inh 12.2, GSTO1 inh 35.5*, PAD4 FP inh 24.0* and UBC9 SUMO inh 35.9.
Screening N#C/C(=C\c1cn(Cc2ccc(F)cc2)c2ccccc12)C(=O)NCc1ccco1 returned Apaf-1 inh 5.9, GASC-1 inh 4.3, GSTO1 inh -4.6, TDP2 absorb -13.3, PAD4 FP inh -5.3 and UBC9 SUMO inh 51.4*.
`Cc1nc2ccc(NC(=O)COc3ccccc3[N+](=O)[O-])cc2s1` gave Apaf-1 inh -21.9, GASC-1 inh -23.5, GSTO1 inh 3.4, TDP2 absorb 1.3, PAD4 FP inh -2.6 and UBC9 SUMO inh 15.3.
For O=c1cc(C(F)(F)F)nc(-n2[nH]c3c(c2=O)CCCC3)[nH]1 the results were Apaf-1 inh -2.2, GASC-1 inh 1.6, GSTO1 inh 39.6*, TDP2 absorb -6.1, PAD4 FP inh -6.4 and UBC9 SUMO inh -24.2.
`CC(C)C(=O)Nc1cccc(-c2cn3ccsc3n2)c1` gave Apaf-1 inh 67.1*, GASC-1 inh 4.7, GSTO1 inh -5.6, TDP2 absorb 5.7, PAD4 FP inh -0.8 and UBC9 SUMO inh 6.1.
`COC(=O)c1ccc(N2NC(=O)/C(=C/c3cc(OC)c(O)c(OC)c3)C2=O)cc1` gave Apaf-1 inh 4.2, GASC-1 inh -3.8, GSTO1 inh 36.6*, TDP2 absorb -17.3, PAD4 FP inh 0.3 and UBC9 SUMO inh -7.1.
`Oc1ccc(NCc2cccc(OCc3ccc(F)cc3)c2)cc1` gave Apaf-1 inh 15.5, GASC-1 inh 6.9, GSTO1 inh 76.8*, TDP2 absorb 14.4, PAD4 FP inh -1.9 and UBC9 SUMO inh 74.4*.
For CC(C)CC(=O)Nc1cccc(-c2cn3ccsc3n2)c1 the results were Apaf-1 inh -5.3, GASC-1 inh 59.5, GSTO1 inh -4.7, TDP2 absorb 2.0, PAD4 FP inh 2.6 and UBC9 SUMO inh 1.3.
`Cc1ccc(-n2c(SCC(=O)Nc3ccc4c(c3)OCCO4)nnc2-c2cnccn2)cc1` gave TDP2 absorb -4.8.
Fc1ccccc1NC(=S)NN(Cc1ccccc1)c1ccccc1 was read as Apaf-1 inh -5.6, GASC-1 inh 16.3, GSTO1 inh 8.2, TDP2 absorb -1.5, PAD4 FP inh 4.0 and UBC9 SUMO inh 3.9.
For Cc1ccc(-n2c(SCC(=O)Nc3ccccc3-c3ccccc3)nnc2-c2cccs2)cc1 the results were TDP2 absorb -9.6.
For Cc1cc(NC(=O)Cn2c(=O)n(Cc3ccccc3)c(=O)c3ccccc32)no1 the results were Apaf-1 inh 1.9, GASC-1 inh -4.3, GSTO1 inh 2.3, TDP2 absorb 11.3, PAD4 FP inh -0.6 and UBC9 SUMO inh 52.2*.
For Cc1ccc(-n2cccc2/C=C2\C(=N)N3N=C(c4ccco4)SC3=NC2=O)cc1 the results were Apaf-1 inh 9.8, GASC-1 inh -3.8, GSTO1 inh -31.1, TDP2 absorb 16.2, PAD4 FP inh -5.7 and UBC9 SUMO inh 64.3*.
Oc1ccc2ccccc2c1-c1sc(Nc2ccccc2)n[n+]1-c1ccc(F)cc1 was read as Apaf-1 inh 27.6, GASC-1 inh 6.0, GSTO1 inh -0.1, TDP2 absorb -10.9, PAD4 FP inh -2.5 and UBC9 SUMO inh 10.1.
`O=C(c1ccc(Cl)c(Cl)c1)N1CCN(c2ccnc3cc(Cl)ccc23)CC1` gave TDP2 absorb -9.0.
Screening CCCCNC(=O)C[C@H]1C[C@@]2(C(=O)OC)C(=C[C@H](C(C)C)O[C@@H]2C2CC2)N(Cc2ccco2)C1=O returned TDP2 absorb 1.8.
For O=C(Nc1ccc(F)cc1)OCCN1C(=O)CCC12CCC(c1ccc(Cl)cc1)CC2 (stereo not drawn) the results were TDP2 absorb -1.5.
C/C(=N/NC(=O)Cc1cccs1)c1cccc([N+](=O)[O-])c1 was read as TDP2 absorb 0.4.
For COc1cccc(NC(=O)NCCC2=CCCCC2)c1 the results were Apaf-1 inh -0.5, GASC-1 inh 0.8, GSTO1 inh 4.1, TDP2 absorb -13.9, PAD4 FP inh -0.9 and UBC9 SUMO inh 5.5.
For CC(C)CC(=O)N1CCN(S(=O)(=O)c2ccc3ccccc3c2)CC1 the results were Apaf-1 inh -1.1, GASC-1 inh 1.9, GSTO1 inh 1.6, TDP2 absorb -7.2, PAD4 FP inh -4.5 and UBC9 SUMO inh -5.5.
`O=C(NCCNc1ccc([N+](=O)[O-])cc1C(F)(F)F)c1ccccc1` gave Apaf-1 inh 0.6, GASC-1 inh 52.0*, GSTO1 inh 2.8, TDP2 absorb -0.2, PAD4 FP inh 2.3 and UBC9 SUMO inh -8.3.
